The source made the active and inactive calls. The calls are words filed in the database; no cut-off is given here.
Experiments:
[1] = target: T1, Metabotropic glutamate receptor 5 (Rattus norvegicus, UniProt P31424); experiment: Displacement of [3H]methoxyPEPy from rat mGluR5 expressed in HEK293 cells; assay type: cell-based
In short: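 Membranes from stable HEK cells expressing rat mGluR5a, resuspended in 50 mM Tris HCl/0.9% saline, pH 7.4. Final: 2 nM [3H]methoxyPEPy, 0.1 mg protein/mL, 0.13% DMSO, triplicate; 60 min at room temperature with shaking. Filtration onto GF/B filters, scintillation counting. Nonspecific binding with 5 µM MPEP. Ki derived from IC50 by nonlinear fit; mean ± SEM of three experiments.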

[2] = target: Metabotropic glutamate receptor 5 (Rattus norvegicus) (UniProt P31424); experiment: (§1) Activity at mGluR5 assessed as potentiation of glutamate-induced calcium flux in rat astrocytes; assay type: functional, cell-based
In short: (§2)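 Cortical astrocytes from 2-4-day-old Sprague Dawley rats, grown 1 week in DMEM/10% FBS/2 mM glutamine/20 mM HEPES at 37 °C, 5% CO2, then plated on poly-D-lysine. Dye-loaded 1 h at 37 °C; HBSS with 20 mM HEPES, 2.5 mM probenecid, pH 7.4.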

[3] = target: T1, Metabotropic glutamate receptor 5; experiment: as §1; assay type: functional, cell-based; in short: as §2

Metabotropic glutamate receptor 5 (Rattus norvegicus), sequence (P31424 21-1203 limits assumed): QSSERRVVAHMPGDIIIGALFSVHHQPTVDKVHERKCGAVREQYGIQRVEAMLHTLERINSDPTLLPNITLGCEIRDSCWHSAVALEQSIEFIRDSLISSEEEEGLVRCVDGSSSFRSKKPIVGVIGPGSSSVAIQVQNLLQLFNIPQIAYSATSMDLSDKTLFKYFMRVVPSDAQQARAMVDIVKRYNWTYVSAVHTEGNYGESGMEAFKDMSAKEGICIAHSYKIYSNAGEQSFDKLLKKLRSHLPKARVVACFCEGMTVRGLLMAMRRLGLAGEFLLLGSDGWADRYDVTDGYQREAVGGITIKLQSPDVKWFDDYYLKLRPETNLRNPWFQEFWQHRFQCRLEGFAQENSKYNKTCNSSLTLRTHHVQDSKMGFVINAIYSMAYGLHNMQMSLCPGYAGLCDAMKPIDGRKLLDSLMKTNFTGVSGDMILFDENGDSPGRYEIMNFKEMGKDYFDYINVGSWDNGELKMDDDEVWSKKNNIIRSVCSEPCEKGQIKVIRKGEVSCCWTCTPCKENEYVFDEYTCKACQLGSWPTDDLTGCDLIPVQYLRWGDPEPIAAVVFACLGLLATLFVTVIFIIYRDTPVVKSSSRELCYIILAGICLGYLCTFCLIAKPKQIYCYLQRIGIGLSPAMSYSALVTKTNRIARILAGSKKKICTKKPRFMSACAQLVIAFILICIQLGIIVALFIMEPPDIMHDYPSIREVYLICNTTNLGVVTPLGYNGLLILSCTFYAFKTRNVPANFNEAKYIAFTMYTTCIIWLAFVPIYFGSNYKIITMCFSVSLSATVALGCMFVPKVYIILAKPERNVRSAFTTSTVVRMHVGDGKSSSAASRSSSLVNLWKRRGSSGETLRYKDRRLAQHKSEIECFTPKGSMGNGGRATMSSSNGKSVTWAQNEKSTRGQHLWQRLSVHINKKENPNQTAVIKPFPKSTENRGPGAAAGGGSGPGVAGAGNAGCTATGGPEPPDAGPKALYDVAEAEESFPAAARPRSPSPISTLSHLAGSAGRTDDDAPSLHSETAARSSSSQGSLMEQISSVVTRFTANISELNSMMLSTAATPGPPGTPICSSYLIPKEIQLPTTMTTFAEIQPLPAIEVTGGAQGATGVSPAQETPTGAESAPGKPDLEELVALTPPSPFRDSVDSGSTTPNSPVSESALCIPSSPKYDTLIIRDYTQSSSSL
T1 sequence (P31424 whole entry): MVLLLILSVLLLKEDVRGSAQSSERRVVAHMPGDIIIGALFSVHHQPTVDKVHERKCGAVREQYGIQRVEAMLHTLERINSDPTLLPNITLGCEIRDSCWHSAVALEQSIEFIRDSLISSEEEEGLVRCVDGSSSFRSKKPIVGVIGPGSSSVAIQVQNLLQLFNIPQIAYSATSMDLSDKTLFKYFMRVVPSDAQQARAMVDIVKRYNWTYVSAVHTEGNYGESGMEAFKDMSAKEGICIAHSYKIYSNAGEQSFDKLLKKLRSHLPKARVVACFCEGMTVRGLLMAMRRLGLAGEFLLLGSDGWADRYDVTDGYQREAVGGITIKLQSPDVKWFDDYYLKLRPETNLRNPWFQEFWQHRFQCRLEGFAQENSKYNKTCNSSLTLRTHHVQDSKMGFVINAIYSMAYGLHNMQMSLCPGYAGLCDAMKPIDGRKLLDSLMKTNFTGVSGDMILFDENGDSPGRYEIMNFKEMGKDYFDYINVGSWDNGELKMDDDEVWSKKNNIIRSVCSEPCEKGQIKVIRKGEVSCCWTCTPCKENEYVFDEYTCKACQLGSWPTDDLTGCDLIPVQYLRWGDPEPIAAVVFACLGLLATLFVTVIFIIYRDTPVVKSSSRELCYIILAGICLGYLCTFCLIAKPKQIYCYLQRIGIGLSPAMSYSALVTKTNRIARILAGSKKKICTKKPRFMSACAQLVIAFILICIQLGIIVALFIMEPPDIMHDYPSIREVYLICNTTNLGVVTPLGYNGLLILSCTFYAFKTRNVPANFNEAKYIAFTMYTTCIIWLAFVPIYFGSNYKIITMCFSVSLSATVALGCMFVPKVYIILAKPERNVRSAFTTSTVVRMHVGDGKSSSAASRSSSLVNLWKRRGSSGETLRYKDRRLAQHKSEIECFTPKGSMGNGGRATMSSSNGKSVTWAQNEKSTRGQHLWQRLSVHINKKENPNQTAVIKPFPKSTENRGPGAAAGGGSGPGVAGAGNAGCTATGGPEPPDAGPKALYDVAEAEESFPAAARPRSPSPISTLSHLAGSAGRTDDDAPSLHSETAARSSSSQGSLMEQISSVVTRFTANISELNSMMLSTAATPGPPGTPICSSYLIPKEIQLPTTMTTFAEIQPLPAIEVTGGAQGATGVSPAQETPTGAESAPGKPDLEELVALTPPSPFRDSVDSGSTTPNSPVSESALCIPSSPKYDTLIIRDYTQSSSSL

| SMILES | Ki [1] [nM] | Activity ([2]; filed as antagonist) | EC50 [3] [nM] | Activity [2] |
| --- | --- | --- | --- | --- |
| O=C(Nc1c(-c2ccccc2)nc2ccccn12)c1ccccc1 | 3920 | Antagonist |  |  |
| O=C(CC1CCCC1)Nc1cc(-c2ccccc2)nn1-c1ccccc1 | > 10000 |  | 350 |  |
| N#Cc1ccc(C(=O)N(C(=O)c2ccc(C#N)cc2)c2cc(-c3ccccc3)nn2-c2ccccc2)cc1 | 3050 |  | 340 |  |
| Cc1ccc(C(=O)Nc2cc(-c3ccccc3)nn2-c2ccccc2)cc1 | 780 |  | 64 |  |
| O=C(Nc1cc(-c2ccccc2)nn1-c1ccccc1Cl)c1ccc([N+](=O)[O-])cc1 | 110 |  | 40 |  |
| COc1cc(OC)cc(C(=O)Nc2cc(-c3ccccc3)nn2-c2ccccc2)c1 | > 10000 |  | 2040 |  |
| N#Cc1ccc(C(=O)/N=c2\cc(-c3ccccc3)n(C(=O)c3ccc(C#N)cc3)n2-c2ccccc2)cc1 | 5230 |  | 43 |  |
| O=C(Nc1cc(-c2ccccc2)nn1-c1ccccc1)C1CCCCC1 | 10100 |  | > 10000 |  |
| O=C(/C=C/c1ccc([N+](=O)[O-])cc1)Nc1cc(-c2ccccc2)nn1-c1ccccc1 | 1810 |  | 560 |  |
| N#Cc1cccc(C(=O)Nc2cc(-c3ccccc3)nn2-c2ccccc2Br)c1 | 230 |  | 50 |  |
| NC(=O)c1ccc(C(=O)Nc2cc(-c3ccccc3)nn2-c2ccccc2)cc1 | > 10000 |  |  | inactive |
| O=C(Nc1cc(-c2ccccc2)nn1-c1ccccc1)c1cc([N+](=O)[O-])cc([N+](=O)[O-])c1 |  |  | 65 |  |
| O=C(Nc1cn(-c2ccccc2)nc1-c1ccccc1)c1ccccc1 | > 10000 |  | > 10000 |  |
| O=C(Nc1cc(-c2ccccc2)nn1-c1ccccn1)c1ccccc1 | > 10000 |  |  | inactive |
| O=C(Nc1cc(-c2ccccc2)nn1-c1ccccc1)C1=CCCCC1 | 4470 |  | 3300 |  |
| COc1ccc(C(=O)Nc2cc(-c3ccccc3)nn2-c2ccccc2)cc1OC | > 10000 |  | 3530 |  |
| O=C(Nc1c(-c2ccccc2)cnn1-c1ccccc1)c1ccccc1 | 1170 | Antagonist |  |  |
| O=C(Nc1cc(-c2ccccc2)nn1-c1ccccc1F)c1ccc([N+](=O)[O-])cc1 | 160 |  | 9.6 |  |
| c1ccc(-c2cn(-c3cc(-c4ccccc4)nn3-c3ccccc3)nn2)cc1 | 5880 |  | 2600 |  |
| COc1cccc(C(=O)Nc2cc(-c3ccccc3)nn2-c2ccccc2)c1 | 1290 |  | 102 |  |
| O=C(Nc1cc(-c2ccccc2)nn1-c1ccccc1)c1ccc(C(F)(F)F)cc1 | 990 |  | 38 |  |

Next, values leading:

| Ki [1] [nM] | Activity ([2]; filed as antagonist) | EC50 [3] [nM] | Activity [2] | SMILES |
| --- | --- | --- | --- | --- |
| 11600 |  | 3410 |  | O=C(Nc1cc(-c2ccccc2)nn1-c1ccccc1)C1CCCC1 |
| 250 |  | 10.7 |  | O=C(Nc1cc(-c2ccccc2)nn1-c1ccccc1)c1ccc([N+](=O)[O-])cc1 |
| 1560 |  | 75 |  | N#Cc1ccc(C(=O)Nc2cc(-c3ccccc3)nn2-c2ccccc2)cc1 |
| 160 |  | 13 |  | O=C(Nc1cc(-c2ccccc2)nn1-c1ccccc1)c1ccc(Cl)c(Cl)c1 |
| 2100 |  | 570 |  | COc1cccc(-n2nc(-c3ccccc3)cc2NC(=O)c2ccccc2)c1 |
| > 10000 |  | > 10000 |  | O=C(Nc1cn(-c2ccccc2)nc1-c1ccccc1)c1ccc([N+](=O)[O-])cc1 |
| > 10000 |  | 2290 |  | O=C(Nc1cc(-c2ccccc2Cl)nn1-c1ccccc1)c1ccccc1 |
| 120 |  | 61 |  | O=C(Nc1cc(-c2ccccc2)nn1-c1ccccc1Br)c1ccc([N+](=O)[O-])cc1 |
| > 10000 |  | > 10000 |  | O=C(Nc1c(-c2ccccc2)cnn1-c1ccccc1)c1ccc([N+](=O)[O-])cc1 |
| 500 |  | 62 |  | O=C(Nc1cc(-c2ccccc2)nn1-c1ccccc1Cl)c1ccccc1 |
| 265 |  | 18 |  | O=C(Nc1cc(-c2ccccc2)nn1-c1ccccc1)c1ccc(OC(F)(F)F)cc1 |
|  |  | 170 |  | O=C(c1ccc(F)cc1)N1CCC[C@H](c2nc(-c3ccc(F)cc3)no2)C1 |
| 2700 |  | 104 |  | O=C(Nc1cc(-c2ccccc2)nn1-c1ccccc1F)c1ccccc1 |
| > 10000 |  |  | inactive | O=C(O)c1ccc(C(=O)Nc2cc(-c3ccccc3)nn2-c2ccccc2)cc1 |
| > 10000 |  | 400 |  | O=C(Nc1cc(-c2ccccc2)nn1-c1cccc(Br)c1)c1ccccc1 |
| 1990 | Antagonist |  |  | N#Cc1cccc(C(=O)Nc2c(-c3ccccc3)nc3ccccn23)c1 |
| > 10000 |  | > 10000 |  | N#Cc1cccc(C(=O)Nc2cn(-c3ccccc3)nc2-c2ccccc2)c1 |
| 1650 |  | 228 |  | O=C(Nc1cc(-c2ccccc2)nn1-c1ccccc1)c1cccc(C(F)(F)F)c1 |
| 230 |  | 68 |  | O=C(Nc1cc(-c2ccccc2)nn1-c1ccccc1Br)c1cccc([N+](=O)[O-])c1 |
| 2220 |  | 39 |  | O=C(Nc1cc(-c2ccccc2)nn1-c1ccccc1)c1cccc([N+](=O)[O-])c1 |
| 2600 |  | 200 |  | O=C(Nc1cc(-c2ccccc2)nn1-c1ccccc1Br)c1ccccc1 |
| 430 |  | 20 |  | Cc1ccc(C(=O)Nc2cc(-c3ccccc3)nn2-c2ccccc2)cc1C |
| > 10000 |  | > 10000 |  | O=C(Nc1cc(-c2ccccc2)nn1-c1ccccc1)c1ccccc1[N+](=O)[O-] |
| > 10000 |  | 2500 |  | O=C(Nc1cc(-c2ccccc2)nn1-c1ccccc1)c1ccncc1 |
| 1200 | Antagonist |  |  | N#Cc1cccc(C(=O)Nc2c(-c3ccccc3)cnn2-c2ccccc2)c1 |
| 4180 |  | 203 |  | O=C(Nc1cc(-c2ccccc2)nn1-c1ccccc1)c1ccccc1 |
| 3200 |  | 600 |  | COc1cccc(-c2cc(NC(=O)c3ccccc3)n(-c3ccccc3)n2)c1 |
| > 10000 |  | 117 |  | N#Cc1cccc(-n2nc(-c3ccccc3)cc2NC(=O)c2ccccc2)c1 |
| 420 |  | 54 |  | COc1ccc(C(=O)Nc2cc(-c3ccccc3)nn2-c2ccccc2)cc1 |
| 3480 |  | 280 |  | Cc1ccc(C(=O)Nc2cc(-c3ccccc3)nn2-c2ccccc2)cn1 |

Source: ChEMBL document CHEMBL1148504, “Substituent effects of N-(1,3-diphenyl-1H-pyrazol-5-yl)benzamides on positive allosteric modulation of the metabotropic glutamate-5 receptor in rat cortical astrocytes” (J Med Chem, 2006)
